Here are results for twelve compounds from ChEMBL document CHEMBL3085725, “Design, synthesis and molecular modelling studies of novel 3-acetamido-4-methyl benzoic acid derivatives as inhibitors of protein tyrosine phosphatase 1B” (Eur J Med Chem, 2013).

Data set [1] addresses T1, Tyrosine-protein phosphatase non-receptor type 1 (Homo sapiens) (UniProt P18031).
T1 sequence (whole entry): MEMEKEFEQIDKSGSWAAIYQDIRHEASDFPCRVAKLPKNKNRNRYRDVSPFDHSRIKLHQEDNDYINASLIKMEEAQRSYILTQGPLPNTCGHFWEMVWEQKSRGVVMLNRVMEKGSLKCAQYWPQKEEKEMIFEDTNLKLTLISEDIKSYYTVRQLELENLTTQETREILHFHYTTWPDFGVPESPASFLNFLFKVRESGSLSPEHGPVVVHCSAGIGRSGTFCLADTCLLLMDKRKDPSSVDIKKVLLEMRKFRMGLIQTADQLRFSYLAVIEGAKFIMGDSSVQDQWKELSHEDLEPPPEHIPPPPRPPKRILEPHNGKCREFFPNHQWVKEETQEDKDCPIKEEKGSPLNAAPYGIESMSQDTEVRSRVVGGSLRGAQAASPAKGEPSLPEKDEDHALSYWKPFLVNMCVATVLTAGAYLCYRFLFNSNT
Description: Inhibition of recombinant human PTP1B at 10 uM by malachite green assay relative to control. The method, boiled down:
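Human recombinant PTP1B incubated with test compound at 10 µM; DMSO as control. Colorimetric, non-radioactive assay detecting free phosphate released, read with Biomol red phosphate reagent (malachite green basis). Percent inhibition is calculated against control activity without inhibitor, taken as 100%, from three independent sets of experiments.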

Data set [2] has as its target T2, Tyrosine-protein phosphatase non-receptor type 1 (Homo sapiens, UniProt P18031).
T2 sequence (P18031 whole entry): T1 sequence (whole entry)
Description: Inhibition of recombinant human PTP1B by malachite green assay. The method, boiled down:
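Human recombinant PTP1B; compounds giving around 50% inhibition at 10 µM are retested at six concentrations. Free phosphate released is detected colorimetrically with Biomol red (malachite green).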

The species named for data set [3] is Danio rerio. Briefly: Toxicity in zebra fish embryo assessed as death at 10 uM after 24 to 72 hrs by visible light microscopy. It counts as organism-based. To be noted: zebrafish, in vivo. The method, boiled down:
(§1)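 Wild-type Indian zebrafish strain kept at 28 °C, 14:10 h light/dark. Embryos from natural mating raised 24 h in E3 medium, dechorionated at 24 hpf with 500 µg/ml Pronase K for 10 min. Six embryos per well exposed to compound at 10 µM final in 0.1% DMSO for 24, 48 and 72 h. Controls received 0.1% DMSO. Embryos scored under visible light microscopy at intervals.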

Data set [4] relates to Danio rerio. Description: Toxicity in zebra fish embryo assessed as oedema at 10 uM after 24 to 72 hrs by visible light microscopy. The data set is classed as organism-based. To be noted: zebrafish, in vivo. The method in brief: as §1
The species entered for data set [5] is Danio rerio. Description: Toxicity in zebra fish embryo assessed as deformation at 10 uM after 24 to 72 hrs by visible light microscopy. The data set is classed as organism-based. To be noted: zebrafish, in vivo. The method, boiled down:
as §1

The species named for data set [6] is Danio rerio. Description: Toxicity in zebra fish embryo assessed as developmental delay at 10 uM after 24 to 72 hrs by visible light microscopy. It counts as organism-based. To be noted: zebrafish, in vivo. The method, boiled down: as §1

The structures appear in SMILES notation.

As a reminder, the inhibition is the change of the read-out against control, counted positive when it falls. For orientation: IC50 means the concentration needed to halve the response being measured.

Turning to `Cc1ccc(C(=O)O)cc1NC(=O)CSc1nnc(-c2ccccc2Cl)o1`, the inhibition in data set [1] was 27.5%.

`Cc1ccc(C(=O)O)cc1NC(=O)CSc1nc2ccccc2s1`: the inhibition in data set [1] is 57.5%. The IC50 in data set [2] was found to be 8.5 µM.

Consider `Cc1ccc(C(=O)O)cc1NC(=O)CSc1nnc(-c2ccccc2O)o1`, for which the inhibition in data set [1] was determined as 38.8%.

Take `Cc1ccc(C(=O)O)cc1NC(=O)CSc1nnc(-c2ccc(Cl)cc2Cl)o1`: the inhibition in data set [1] was 43.3%.

For the compound `Cc1ccc(C(=O)O)cc1NC(=O)CSc1nnc(-c2ccc(O)cc2)o1`, in data set [1], the inhibition worked out at 47%. Besides, the half-inhibitory concentration (IC50) in data set [2] was found to be 10.3 µM.

In the case of `Cc1ccc(C(=O)O)cc1NC(=O)CSc1nnc(-c2cccc(Cl)c2Cl)o1`, the inhibition in data set [1] stood at 29.9%.

For the compound `Cc1ccc(C(=O)O)cc1NC(=O)CSc1nc2ccccc2o1`, in data set [1], the inhibition worked out at 32.8%.

Consider `COc1ccc2[nH]c(SCC(=O)Nc3cc(C(=O)O)ccc3C)nc2c1`, for which the Activity result in data set [3], in data set [4], in data set [5] and in data set [6] was “Non-toxic” in each case. The inhibition in data set [1] turned out to be 57.5%. Also, in data set [2], the IC50 turned out to be 8.2 µM.

`COc1cc(-c2nnc(SCC(=O)Nc3cc(C(=O)O)ccc3C)o2)cc(OC)c1OC`: in data set [1], the inhibition is 50.7%. The IC50 in data set [2] is 9.7 µM.

With `Cc1ccc(-c2nnc(SCC(=O)Nc3cc(C(=O)O)ccc3C)o2)cc1`, the inhibition in data set [1] is 51.5%. For the same compound, the IC50 in data set [2] turned out to be 8.9 µM.

For `Cc1ccc(C(=O)O)cc1NC(=O)CSc1nc2ccccc2[nH]1`, the inhibition in data set [1] stood at 47.8%. In addition, in data set [2], the IC50 amounted to 15.2 µM.

For `Cc1ccc(C(=O)O)cc1NC(=O)CSc1nc2cc([N+](=O)[O-])ccc2[nH]1`, the inhibition in data set [1] turned out to be 26.9%.
